# Laboratory results as given in paper PMC6174986 (Journal of Clinical Pharmacology, 2018).
# Where two headings read alike, the source gives them in different places.
# Key:
# [1] = Population pharmacokinetic analysis of daclatasvir plasma concentrations; type: in vivo, human
# Outline: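 Japanese adults ≥ 20 years with chronic HCV genotype 1 (compensated cirrhosis allowed) from 4 clinical studies; oral 10 or 60 mg once daily, with asunaprevir or pegIFN/RBV. Plasma levels by validated LC‑MS/MS; below‑LLOQ samples excluded. Nonlinear mixed‑effects model: log‑normal interindividual variability, log‑transform‑both‑sides residual error, backward covariate elimination (P < .001), bootstrap 95% CIs.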
# [2] = cited from earlier work
# [3] = cited from earlier work; remark: listed apart in the source
# [4] = test system: P‐glycoprotein transporter; conditions: cited from earlier work
# [5] = test system: cytochrome P450 (CYP) 3A4; conditions: cited from earlier work
# [6] = healthy Japanese volunteers, within the dose range studied; cited from earlier work
# [7] = Population pharmacokinetic analysis of asunaprevir plasma concentrations; type: in vivo, human
# Outline: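 Japanese adults ≥20 y with chronic genotype 1 HCV (compensated cirrhosis allowed), from 2 clinical studies; oral 200 or 600 mg twice-daily tablet or 100 mg twice-daily soft-gel. Plasma by validated LC-MS/MS; below-LLOQ excluded. One-compartment, first-order absorption; log-normal IIV on CL/F, V/F; additive log-scale residual. Backward elimination (P < .001); bootstrap 95% CIs; 5th/95th covariate percentiles versus typical.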
# [8] = tablet formulation used in phase 1/2 studies; cited from earlier work
# [9] = mild impairment (Child‐Pugh class A cirrhosis); cited from earlier work
# CYP2D6 = conditions: asunaprevir; cited from earlier work
# [10] = cited from earlier work; remark: listed apart in the source
# [11] = test system: organic anion transporting polypeptide(OATP); conditions: asunaprevir; cited from earlier work
# [12] = final popPK model, Japanese HCV subjects
compound,measurement,setting,value
"COC(=O)N[C@H](C(=O)N1CCC[C@H]1c1nc(-c2ccc(-c3ccc(-c4c[nH]c([C@@H]5CCCN5C(=O)[C@@H](NC(=O)OC)C(C)C)n4)cc3)cc2)c[nH]1)C(C)C [daclatasvir, Daclatasvir]",Interindividual variability of CL/F,[1]; base popPK model,39.7%
same,Interindividual variability of V/F,[1]; base popPK model,40.7%
same,Effect of cirrhosis status and ALT/AST levels on CL/F,[1]; covariate analysis,not identified as significant covariates
same,"CL/F reduction, women relative to men",[1]; final model,approximately 10%
same,V/F lower than at median (reference) body weight of 56 kg,"[1]; final model, 5th percentile of baseline body weight, 42.8 kg",~15%
same,V/F higher than at median (reference) body weight of 56 kg,"[1]; final model, 95th percentile of baseline body weight, 78 kg",~22%
same,Interindividual variability of CL/F,[1]; final popPK model,39.4%
same,Interindividual variability of Ka,[1]; final popPK model,86.9%
same,Interindividual variability of V/F,[1]; final popPK model,38.1%
same,"Random effect CL/F: V/F, ω1,2, covariance (correlation)",[1]; final popPK model,0.141 (0.941)
same,"Ka (absorption rate constant), θ3",[1]; [12],0.865 h^‐1
same,"V/F (apparent volume of central compartment), θ2","[1]; final popPK model, Japanese HCV subjects, reference BBWT 56 kg",64.2 L
same,"V/F ∼BBWT (baseline body weight) covariate coefficient, θ14","[1]; final popPK model, reference 56 kg",0.605
same,"CL/F ∼BCRCL (baseline creatinine clearance) covariate coefficient, θ10","[1]; final popPK model, reference 86.48 mL/min",0.235
same,Excreted via feces in an unchanged form,[2],~88%
same,Renal elimination,[2],~7 % of dose
same,Association between exposure and degree of hepatic impairment or biochemical/serological markers of liver dysfunction,[3],no obvious association
same,Interaction with P‐glycoprotein transporter,[4]; daclatasvir,substrate and inhibitor
same,Effects on levels of the sensitive CYP3A probe midazolam in plasma,[5]; daclatasvir,minimal effects
same,Interaction with CYP3A4,[5]; daclatasvir,substrate and weak inducer
same,Dose‐exposure relationship,[6],generally linear
"C=C[C@@H]1C[C@]1(NC(=O)[C@@H]1C[C@@H](Oc2ncc(OC)c3ccc(Cl)cc23)CN1C(=O)[C@@H](NC(=O)OC(C)(C)C)C(C)(C)C)C(=O)NS(=O)(=O)C1CC1 [asunaprevir, Asunaprevir]",Impact of OATP1B1 haplotypes (4 categories) on CL/F,"[7]; covariate analysis, Japanese population",did not show statistical significance
same,CL/F at 5th percentile of time‐varying AST compared with the median baseline AST,"[7]; final model, AST at last PK sampling point 16 U/L, higher",1.57 fold
same,CL/F at 5th percentile of baseline AST relative to median baseline AST of 52 U/L,"[7]; final model, baseline AST 22 U/L, higher",1.67 fold
same,CL/F for cirrhotic subjects relative to subjects without cirrhosis,"[7]; final model, printed as fold lower",0.65 fold
same,Interindividual variability of CL/F,[7]; final popPK model,41.5%
same,Interindividual variability of V/F,[7]; final popPK model,93.4%
same,"Ka (absorption rate constant), θ3",[7]; [12],0.228 h^‐1
same,"V/F (apparent volume of central compartment), θ2","[7]; final popPK model, Japanese HCV subjects, phase 2 tablet reference",75.1 L
same,Food effect,[8],Significant food effects
same,Steady‐state exposures,[9],not changed
same,Interaction with CYP2D6,CYP2D6,moderate inhibitor
same,Observed AUC,"[10]; AI447017, phase 2 study, 200‐mg tablet formulation",2950 ng·h/mL
same,Observed AUC,"[10]; AI447026, phase 3 study, 100‐mg soft‐gel capsule",2155 ng·h/mL
same,Interaction with p‐glycoprotein,[4]; asunaprevir,weak inhibitor
same,Interaction with CYP3A4,[5]; asunaprevir,weak inducer and sensitive substrate
same,Dose‐exposure relationship,[6],generally increased dose‐proportionally
same,Interaction with OATP‐mediated uptake transport,[11],weak inhibitor and sensitive substrate
